Results taken from ChEMBL document CHEMBL1125330, “N-substituted pyrazino[2,3-c][1,2,6]thiadiazine 2,2-dioxides. A new class of diuretics” (J Med Chem, 1992).

Key:
Rattus norvegicus [1] = assay: Urinary sodium 1 hr after the compound was administered 10 mg/kg po in rat; type: ADME, organism-based, Urine; set-up: dose 10 mg/kg, route oral; conditions: in vivo
Summary of the method: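 Onset and duration study in fasted, water-loaded male Sprague-Dawley rats housed two per metabolic cage, six pairs per group. Single oral dose given, then water 2.5 mL/100 g po. Urine volume and sodium (flame photometry) measured over 0-1, 1-2, 2-3, 3-4 and 4-6 h intervals. Mean values compared with vehicle by Student t-test.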

Rattus norvegicus [2] = assay: Mean potassium excretion in rats when compound administered at 2.5 mg/kg po and vehicle dosed at 8.4 umol/kg; type: ADME, organism-based; set-up: dose 2.5 mg/kg, route oral; conditions: in vivo
Summary of the method: (§1)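 Male Sprague-Dawley rats (HC/CFY, 175-200 g), no food or water for 18 h before and during the test. Single gavage dose (2.5-160 mg/kg; vehicle 1% carboxymethyl cellulose/0.1% Tween 80, 0.5 mL/100 g bw), then distilled water 2.5 mL/100 g bw po. Individual metabolic cages, 6 h urine. K+ by flame photometry, Cl- colorimetric, as mequiv/6 h/kg bw; unpaired Student t-test vs control.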

Rattus norvegicus [3] = assay: Volume of urine 1 hr after the compound was administered 10 mg/kg po in rat; type: ADME, organism-based; set-up: dose 10 mg/kg, route oral; conditions: in vivo
Summary of the method: (§2)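 Onset/duration protocol: male Sprague-Dawley rats (HC/CFY, 175-200 g), food and water withdrawn for 18 h before and during the test. Single gavage dose in 1% carboxymethyl cellulose/0.1% Tween 80 (0.5 mL/100 g bw), then distilled water load (2.5 mL/100 g bw po). Two rats per metabolic cage, six pairs per group. Urine collected at 0-1, 1-2, 2-3, 3-4 and 4-6 h; Na+ by flame photometry. Vehicle controls; nonpaired Student t-test.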

Rattus norvegicus [4] = assay: Volume of urine 2 hr after the compound was administered 10 mg/kg po in rat; type: ADME, organism-based; set-up: dose 10 mg/kg, route oral; conditions: in vivo; summary of the method: as §2
Rattus norvegicus [5] = assay: Volume of urine 3h after the compound was administered 10 mg/kg po in rat; type: ADME, organism-based; set-up: dose 10 mg/kg, route oral; conditions: in vivo; summary of the method: as §2
Rattus norvegicus [6] = assay: Volume of urine 4 hr after the compound was administered 10 mg/kg po in rat; type: ADME, organism-based; set-up: dose 10 mg/kg, route oral; conditions: in vivo; summary of the method: as §2
Rattus norvegicus [7] = assay: Volume of urine 6 hr after the compound was administered 10 mg/kg po in rat; type: ADME, organism-based; set-up: dose 10 mg/kg, route oral; conditions: in vivo; summary of the method: as §2
Rattus norvegicus [8] = assay: Mean Chlorine excretion in rats when compound administered at 2.5 mg/kg po and vehicle dosed at 8.4 umol/kg; type: ADME, organism-based; set-up: dose 2.5 mg/kg, route oral; conditions: in vivo; summary of the method: as §1
Rattus norvegicus [9] = assay: Mean Chlorine excretion in rats when compound administered at 20 mg/kg po and vehicle dosed at 67.18 umol/kg; type: ADME, organism-based; set-up: dose 20 mg/kg, route oral; conditions: in vivo; summary of the method: as §1
Rattus norvegicus [10] = assay: Mean Chlorine excretion in rats when compound administered at 40 mg/kg po and vehicle dosed at 134.35 umol/kg; type: ADME, organism-based; set-up: dose 40 mg/kg, route oral; conditions: in vivo; summary of the method: as §1
Rattus norvegicus [11] = assay: Mean urinary output in rats when compound administered at 0 mg/kg po and vehicle dosed at 0 umol/kg; type: ADME, organism-based, Urine; set-up: dose 0 mg/kg, route oral; conditions: in vivo
Summary of the method: (§3)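 Water-loaded male Sprague-Dawley rats (HC/CFY, 175-200 g) fasted and without water for 18 h. Oral gavage of 2.5-160 mg/kg in 1% CMC with 0.1% Tween 80, then distilled water 2.5 mL/100 g po. Urine collected 6 h in metabolic cages, mean output in mL/6 h/kg bw. Unpaired Student t-test against vehicle; dose-response by linear regression.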

Rattus norvegicus [12] = assay: Mean urinary output in rats when compound administered at 10 mg/kg po and vehicle dosed at 33.59 umol/kg; type: ADME, organism-based, Urine; set-up: dose 10 mg/kg, route oral; conditions: in vivo; summary of the method: as §3
Rattus norvegicus [13] = assay: Mean urinary output in rats when compound administered at 2.5 mg/kg po and vehicle dosed at 8.4 umol/kg; type: ADME, organism-based, Urine; set-up: dose 2.5 mg/kg, route oral; conditions: in vivo; summary of the method: as §3
Rattus norvegicus [14] = assay: Mean urinary output in rats when compound administered at 20 mg/kg po and vehicle dosed at 67.18 umol/kg; type: ADME, organism-based, Urine; set-up: dose 20 mg/kg, route oral; conditions: in vivo; summary of the method: as §3
Rattus norvegicus [15] = assay: Mean urinary output in rats when compound administered at 40 mg/kg po and vehicle dosed at 134.35 umol/kg; type: ADME, organism-based, Urine; set-up: dose 40 mg/kg, route oral; conditions: in vivo; summary of the method: as §3
Rattus norvegicus [16] = assay: Mean urinary output in rats when compound administered at 5 mg/kg po and vehicle dosed at 16.79 umol/kg; type: ADME, organism-based, Urine; set-up: dose 5 mg/kg, route oral; conditions: in vivo; summary of the method: as §3
Rattus norvegicus [17] = assay: Mean urinary output in rats when compound administered at 80 mg/kg po and vehicle dosed at 268.71 umol/kg; type: ADME, organism-based, Urine; set-up: dose 80 mg/kg, route oral; conditions: in vivo; summary of the method: as §3
[18] = Acute toxicity in mice when given po; type: organism-based; conditions: mouse, in vivo, read-out: DL50 (the source's name)
Summary of the method: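 Male Swiss mice (SPF, HC/CFLP strain, 20–25 g), oral dosing; mortality followed over 15 days; LD50 derived by the Litchfield and Wilcoxon method.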

Rattus norvegicus [19] = assay: Dose required to produce an excretion of 2 mequiv of Na+/kg bw/6h vs control groups; type: functional
Summary of the method: (§4)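 Male Sprague-Dawley rats (HC/CFY, 175-200 g), fasted and water-deprived 18 h before and during the test. Compound dosed by gavage in 1% carboxymethyl cellulose/0.1% Tween 80, then water load 2.5 mL/100 g bw po. Urine collected 6 h in metabolic cages; Na+ by flame photometry. Effective doses vs vehicle controls derived by linear regression of dose-response data.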

Rattus norvegicus [20] = species: Rattus norvegicus; assay: Dose required to produce increase in 50 % in urine production vs control groups; type: functional; conditions: Rattus norvegicus, Urine; summary of the method: as §4
Rattus norvegicus [21] = assay: Post dosing time interval of maximum activity; type: functional
Summary of the method: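 Interval of peak activity taken from timed urine collections (0-1, 1-2, 2-3, 3-4, 4-6 h) after a single oral dose in water-loaded fasted rats, […]. Urine volume and Na+ excretion followed over time.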

For `NS(=O)(=O)c1cc2c(cc1Cl)NCNS2(=O)=O` [HYDROCHLOROTHIAZIDE], the “Urinary Na+” value (Rattus norvegicus [1]) was 0.19 m equiv, the K (Rattus norvegicus [2]) was 1.26 m equiv 6hr-1 kg-1 (body weight)-1 and the Urine volume (Rattus norvegicus [3]) was 1.38 mL. For the same molecule, the Urine volume (Rattus norvegicus [4]) was 4.97 mL, the Urine volume (Rattus norvegicus [5]) was 3.37 mL and the Urine volume (Rattus norvegicus [6]) was 2.92 mL. The Urine volume (Rattus norvegicus [7]) was 3.42 mL, the Cl- (Rattus norvegicus [8]) was 4.42 m equiv 6hr-1 kg-1 (body weight)-1 and the Cl- (Rattus norvegicus [9]) was 4.67 m equiv 6hr-1 kg-1 (body weight)-1. For the same molecule, the Cl- (Rattus norvegicus [10]) was 3.94 m equiv 6hr-1 kg-1 (body weight)-1, the V (Rattus norvegicus [11]) was 24.3 ml 6hr-1 (kg of body weight)-1 and the V (Rattus norvegicus [12]) was 39.01 ml 6hr-1 (kg of body weight)-1. For the same molecule, the V (Rattus norvegicus [13]) was 32.5 ml 6hr-1 (kg of body weight)-1, the V (Rattus norvegicus [14]) was 42.94 ml 6hr-1 (kg of body weight)-1 and the V (Rattus norvegicus [15]) was 44.48 ml 6hr-1 (kg of body weight)-1. The V (Rattus norvegicus [16]) was 38.07 ml 6hr-1 (kg of body weight)-1, the V (Rattus norvegicus [17]) was 47.06 ml 6hr-1 (kg of body weight)-1 and the LD50 [18] was over 6000 mg/kg. For the same molecule, the ED2 (Rattus norvegicus [19]) was 1.57 mg/kg, the ED50 (Rattus norvegicus [20]) was 4.86 mg/kg and the Time (Rattus norvegicus [21]) was 2 h.
